Test results reported in paper PMC2914325 (Nanomedicine (London, England), 2010).

Assays:
[1] = Aggregation / stability of probes in solvents; type: physicochemical
[2] = Absorption and fluorescence spectroscopy, quantum yield, TCSPC lifetime, TRES; type: physicochemical; conditions: for λem: 720 nm excitation; for τ (fluorescence lifetime): TCSPC, 773 nm excitation, 820 nm detection; for Φ (quantum yield): relative to ICG in DMSO
[3] = test system: intradermal 4T1luc tumors in mouse ears; assay: High resolution noninvasive NIR imaging of intradermal ear tumors; type: in vivo, mouse (female balb/c); conditions: post-injection
Procedure, shortened: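 4T1luc cells (1×10^4) were implanted intradermally in each ear; n=3. From day 3, isoflurane-anaesthetised mice had glycerin-coated ears imaged at 800 nm (0.02 mm/pixel). Nanoparticles (0.10 mL, 4×10^13 particles/mL) or small-molecule probe (0.02 mL, 20 μM, 20% DMSO/water) were given i.v. by tail vein. Imaging was pre-, immediately post-, 4 h and 24 h post-injection, repeated days 8 and 15. Background-subtracted tumour ROI intensity was normalised to injected dose from vessel ROIs.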

[4] = test system: subcutaneous 4T1luc tumors; assay: Whole-body planar fluorescence reflectance imaging; type: in vivo, mouse (male NCR nude); conditions: 24 hours post-injection, i.v., subcutaneous 4T1luc tumor
Procedure, shortened: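 Tumours were 2×10^5 4T1luc cells s.c. in the right shoulder; n=3. Mice received i.v. 100 μl small-molecule probe (20 μM, 20% DMSO/water) or 150 μL nanoparticles. Planar NIR reflectance images (755±35 nm excitation, 830 nm emission, 60 s) were taken at 1, 4 and 24 h, with white-light/X-ray reference. Organs were then imaged ex vivo. ROI mean intensities were compared by Student's t-test (α = 0.05).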

[5] = 20% DMSO/water, room temperature

aggregation ([1]; aqueous solutions)	ε × 10^-3 ([2]; DMSO, room temperature)	λabs ([2]; DMSO, room temperature)	λem ([2]; DMSO, room temperature)	τ (fluorescence lifetime) ([2]; DMSO)	Φ (quantum yield) ([2]; DMSO)	Compound	stability in solvent ([1]; 20% DMSO/water)	λabs [2, 5]	λem [2, 5]	τ (fluorescence lifetime) ([2]; 20% DMSO/water)	Φ (quantum yield) ([2]; 20% DMSO/water)	time of peak tumor-to-normal contrast [3]	In vivo tumor contrast [4]
form non-emissive aggregates	224 M^-1 cm^-1	790 nm	817 nm	0.97 ns	0.12	CC1(C)C(/C=C/C=C/C=C/C=C2/N(CCC(=O)O)c3ccc4ccccc4c3C2(C)C)=[N+](CCC(=O)[O-])c2ccc3ccccc3c21 [cypate]	–	–	–	–	–	–	–
–	–	–	–	–	–	cypate-cRGDfK	stable	790 nm	804 nm	0.24 ns	0.036	4 h	1.32 +/- 0.13
